APJ antag = blocks the human apelin receptor APJ. inhibition, % at 20 µM. P35414. AID 2521. CHO-K1 APJ beta-arrestin complementation, luminescence. 0.32% of 330,000 active;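 active means inhibition above about 40% at 20 µM, limit read from the data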;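 further: cells challenged with 10 nM apelin-13 agonist together with compound; plate controls were apelin-13 plus DMSO wells for no effect and DMSO wells lacking apelin-13 for full effect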
EBI2 antag = blocks human EBI2 receptor beta-arrestin signaling; P32249; EBI2 beta-arrestin recruitment, luminescence, 7a,25-OHC stimulated; inhibition, % at 5 µM; 0.81% of 360,000 active; AID 651636; in the data active means inhibition above about 38%;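 further: enzyme fragment complementation signal reports receptor beta-arrestin coupling in cells; 0% = agonist plus DMSO wells and 100% = wells without agonist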
CXCR6 inh = CXCR6 (human) receptor inhibition. 0.36% of 360,000 active. CHO-K1 PathHunter CXCR6 beta-arrestin, luminescence. inhibition, % at 20 µM. O00574; in the data active means inhibition above about 34%, passing the limit was not always enough;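 further: antagonist mode with CXCL16 agonist at 10 nM final; 0% = 10 nM CXCL16 with DMSO and 100% = unstimulated wells without agonist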
Target sequence (O00574 whole entry, looked up): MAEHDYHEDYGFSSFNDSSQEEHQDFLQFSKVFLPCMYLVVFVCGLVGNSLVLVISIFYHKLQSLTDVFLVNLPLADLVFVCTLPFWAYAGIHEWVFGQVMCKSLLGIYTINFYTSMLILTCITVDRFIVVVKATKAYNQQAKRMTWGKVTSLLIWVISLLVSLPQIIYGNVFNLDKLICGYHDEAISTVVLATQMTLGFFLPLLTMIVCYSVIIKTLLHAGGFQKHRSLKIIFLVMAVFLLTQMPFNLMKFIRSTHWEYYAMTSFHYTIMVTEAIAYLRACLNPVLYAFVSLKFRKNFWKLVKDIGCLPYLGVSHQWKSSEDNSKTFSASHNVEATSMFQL
APJ ag = activates the human apelin receptor APJ. AID 2520. P35414. 0.11% of 330,000 active. CHO-K1 APJ PathHunter beta-arrestin, luminescence; 0% DMSO wells, 100% apelin. activation, % at 20 µM;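 active means activation more than six SD over the plate average, tested at 20 µM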;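 further: 0% = DMSO alone and 100% = apelin-13 at 10 nM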
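Material: CHO-K1 APJ beta-arrestin complementation cell line; Input: cell density 1000 per well; Incubation: compound stimulation 90 min at 25 °C, detection 60 min; Signal: luminescence from split beta-galactosidase complementation, Galacton Star/Emerald II substrate; Controls: DMSO-only wells as negative, 10 nM Apelin-13 as positive control.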
CCR6 antagonist = CCR6 (human) receptor antagonism; P51684; CHO-K1 CCR6 PathHunter beta-arrestin, luminescence, CCL20-stimulated; inhibition, % at 20 µM; 0.49% of 340,000 active;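 active means compounds whose inhibition of the agonist-driven luminescence signal at 20 µM reaches about 50%, limit read from the data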;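 further: cells stimulated with CCL20 at 14 nM final; plate controls were DMSO with CCL20 for no effect and DMSO without agonist for full effect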
CXCR6 antag conf = CXCR6 antagonism confirmation, single concentration; shares compounds with CXCR6 inh; CHO-K1 CXCR6 PathHunter beta-arrestin, luminescence; inhibition, % at 20 µM; 65% of 700 active; AID 602409;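 active means mean inhibition over four retests above 40%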;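 further: receptor stimulated with 10 nM CXCL16 agonist; beta-galactosidase fragment complementation upon beta-arrestin recruitment to receptor; plate controls were CXCL16 plus DMSO for no effect and DMSO without CXCL16 for full effect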
The depositor's hits bear a star; · = no result shown. A selection: hits, their analogues and other compounds. The true share with any hit is near 1.5%.

SMILES	APJ antag	EBI2 antag	CXCR6 inh	APJ ag	CCR6 antagonist	CXCR6 antag conf
Nc1nc(N)c2c(ccc3c2ccn3Cc2cccc([N+](=O)[O-])c2)n1	·	-45	62*	·	·	68*
O=C(OCc1cc(=O)n2ccsc2n1)C1(c2ccccc2)CC1	·	11	1	·	·	·
O=C1CC(c2ccco2)Cc2nc(N3CCc4ccccc4C3)ncc21 (stereo not drawn)	10	4	44*	-3	29	-2
COc1ccccc1C(=O)Nc1nc(C)cc(C)n1	13	-2	-1	1	-4	·
CC(C)[C@H](NC(=O)[C@@H]1Cc2c([nH]c3ccccc23)C2c3ccccc3C(=O)N21)C(=O)N1CCC[C@H]1C(=O)O (stereo partly drawn)	·	3	-14	·	·	·
CCOC(=O)c1c(NC(=O)CN(C)C2CCN(C)CC2)sc(C(=O)Nc2ccccc2)c1C	8	3	-7	-4	12	·
CN1CCN(NC(=O)/C=C/c2cccc(Cl)c2)CC1	10	3	-5	-1	6	·
CCNC(=O)c1nc[nH]c1C(=O)NCC	-11	5	59*	-5	25	-1
O=C(Nc1cccc(Oc2ccccc2)c1)c1ccc(-n2cncn2)c2ccoc12	·	0	-1	·	·	·
Cc1ccc(NC(=O)c2ccc(Nc3c([N+](=O)[O-])cc([N+](=O)[O-])cc3[N+](=O)[O-])cc2)cc1	35	81*	43*	-1	71*	56*
CN(Cc1ccc2c(c1)OCCO2)C(=O)CSc1ncnc2sccc12	-1	12	-9	-5	9	·
O=C1/C(=C/c2cccc([N+](=O)[O-])c2)CCc2ccccc21	18	-71	15	-6	23	·
COCCN1CCN(C(=O)C2CCC(=O)N(Cc3cccc(C(F)(F)F)c3)C2)CC1 (stereo not drawn)	3	3	6	-4	-6	·
O=C(CN1CCN(S(=O)(=O)c2ccc(Br)cc2)CC1)Nc1ccc(F)cc1	-24	3	3	-4	0	·
Cc1ccc(C(=O)NCC(=O)N2CCCCCC2)cc1	7	1	8	1	0	·
O=C(CN1CCN(S(=O)(=O)c2ccc(Br)cc2)CC1)N/N=C/c1ccco1	-2	22	7	0	17	·
CC1(C)CC[C@]2(C(=O)n3ccnc3)CC[C@]3(C)[C@H](C(=O)C=C4[C@@]5(C)C=C(C#N)C(=O)C(C)(C)[C@@H]5CC[C@]43C)[C@@H]2C1	·	29	55*	·	57*	58*
CCc1ccccc1OCC(=O)Nc1nc(-c2cccnc2)cs1	17	-10	51*	-4	76*	64*
CCc1nnc(NS(=O)(=O)c2ccc(Nc3ccc([N+](=O)[O-])c4nonc34)cc2)s1	65*	9	48*	-9	73*	42*
CCNC(=O)CSc1nnc(-c2ccc(OC)cc2)n1CC(C)C	-5	6	0	-4	0	·
Cc1ccc(Cc2cnc(N3C(=N)SC(C)C3=O)s2)cc1 (stereo not drawn)	22	6	53*	-2	·	70*
O=C(NN=C1CCCCCCCCCCC1)c1cccnc1	-10	-8	-1	-1	-3	·
O=C1OC(c2ccccc2)(N(Nc2ccccc2)c2ccccc2)c2ccccc21 (stereo not drawn)	·	6	14	·	·	·
COC(=O)CN(c1ccccc1)S(=O)(=O)c1cc(Br)ccc1OC	6	-1	92*	-1	9	22
CCOc1cc(/C=C2\C(=O)N(c3cccc(C(F)(F)F)c3)C(=O)c3ccccc32)ccc1O	15	4	44*	-2	46	43*
SMILES	APJ antag	EBI2 antag	CXCR6 inh	APJ ag	CCR6 antagonist	CXCR6 antag conf
CNc1cnn(-c2ccc(C)cc2)c(=O)c1Cl	-7	1	56*	0	1	2
Cc1cccc(NC(=S)N2CCC(NC(=O)c3ccco3)CC2)c1	-2	-4	-3	-2	8	·
C/C(=N\NC(=S)NCCc1ccccc1)c1ccc(Cl)cc1Cl	33	13	54*	-8	·	54*
CC(C)C[C@H]1CNC(=S)N1C[C@H]1CCCN1C[C@H](Cc1ccc(O)cc1)N1C[C@H](Cc2ccccc2)N(CCc2ccccc2)C1=S	·	16	14	·	·	·
Cc1cc(NC(=O)c2ccccc2F)n(-c2nc3ccccc3[nH]2)n1	33	-1	11	-2	24	·
CC(Oc1ccccc1)C(=O)Nc1nc(-c2ccccn2)cs1 (stereo not drawn)	-3	-7	38*	-5	·	64*
CN(CC(=O)Nc1ccc(F)cc1)C(=O)COC(=O)CN1C(=O)NC2(CCCC2)C1=O	8	-13	46*	1	3	17
CC1=NN(c2ccccc2)C(=O)/C1=C\C=C\c1ccccc1	3	7	12	-3	19	·
O=c1c2c([N+](=O)[O-])cc([N+](=O)[O-])cc2sn1Cc1ccccc1	9	6	45*	2	97*	16
CCc1ccc(NC(=S)Nc2ccc3[nH]c(=O)[nH]c3c2)cc1	10	29	4	-4	9	·
CCCOc1ccc(C(=O)NNC(=S)NC(=O)c2cc(-c3ccc(Cl)cc3)nc3ccccc23)cc1	30	14	45*	-8	43	37
Cc1cc(C)c2c(=O)n(CC(=O)Nc3ccc(Cl)cc3)sc2n1	1	8	65*	6	11	10
CCCCCCCCCCOC(=O)Cn1c(COc2ccc(Cl)cc2)[n+](C)c2ccccc21	37	12	41*	-3	13	-8
O=C(c1cccc(Cl)c1)N1CCC(=O)N([C@H](COCc2cccc(Cl)c2)Cc2ccccc2)CC1	·	16	6	·	·	·
Cc1cc(C)cc(NC(=O)c2cccnc2)c1	-4	-3	40*	2	13	5
O=C(c1ccc(-n2nc(C(F)(F)F)c3c2CCCC3)cc1)N1CCOCC1	-2	-8	47*	-2	18	-14
CCOC(=O)CSc1cccc2cccnc12	37	5	53*	-7	69*	65*
CCOC(=O)c1cc(-c2ccc(C)cc2)n(CCC(=O)N2CCN(c3ccccn3)CC2)c1C	-2	2	3	0	14	·
COc1cc(/C=C(\C#N)c2nc3ccccc3o2)ccc1O	32	7	49*	-8	55*	43*
CCCCCOc1ccc(/C=c2\sc3nc(=O)c(-c4ccccc4)nn3c2=O)cc1OC	-10	23	-5	0	-3	·
O=C(CCc1ccccc1F)N1CCN(c2ccc(C(F)(F)F)cn2)CC1	9	2	-1	-1	-2	·
CCCC(=O)OCCNc1cc(Sc2nccn2C)c2nonc2c1[N+](=O)[O-]	·	49*	100*	·	99*	105*
CN(C)/C(=N\S(=O)(=O)c1ccc(Cl)cc1)c1ccc(F)cc1	11	11	43*	-2	5	-2
